According to PubChem BioAssay:
Calls of active or inactive are those of the source.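 Rule for the calls, unless noted: active = viability at or below 30% in both replicate assays; inconclusive = viability at or below 30% in just one of the two assays; inactive = the rest.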

Tests used:
[1] = reducers of endogenous Her2 protein level, primary screen, SKBR3 breast tumor cells, AlphaScreen, ATP viability (AID 461;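 active = Her2 level under about 52% in both replicate screens, with viability over 70% of control, limit read from the data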;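 for Her2 level: lower value means less Her2 protein in the cells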;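 for viability: percent of carrier control wells set as 100% viability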); conditions: 18-24 h, measured here: SKBR3 viability, ATP luminescence, at 10 µM
[2] = target: Receptor tyrosine-protein kinase erbB-2 (Homo sapiens) (UniProt P04626); experiment: as above; conditions: 18-24 h, at 10 µM, stronger effect = lower value
Chain of Receptor tyrosine-protein kinase erbB-2 (Homo sapiens) (P04626 whole entry, looked up): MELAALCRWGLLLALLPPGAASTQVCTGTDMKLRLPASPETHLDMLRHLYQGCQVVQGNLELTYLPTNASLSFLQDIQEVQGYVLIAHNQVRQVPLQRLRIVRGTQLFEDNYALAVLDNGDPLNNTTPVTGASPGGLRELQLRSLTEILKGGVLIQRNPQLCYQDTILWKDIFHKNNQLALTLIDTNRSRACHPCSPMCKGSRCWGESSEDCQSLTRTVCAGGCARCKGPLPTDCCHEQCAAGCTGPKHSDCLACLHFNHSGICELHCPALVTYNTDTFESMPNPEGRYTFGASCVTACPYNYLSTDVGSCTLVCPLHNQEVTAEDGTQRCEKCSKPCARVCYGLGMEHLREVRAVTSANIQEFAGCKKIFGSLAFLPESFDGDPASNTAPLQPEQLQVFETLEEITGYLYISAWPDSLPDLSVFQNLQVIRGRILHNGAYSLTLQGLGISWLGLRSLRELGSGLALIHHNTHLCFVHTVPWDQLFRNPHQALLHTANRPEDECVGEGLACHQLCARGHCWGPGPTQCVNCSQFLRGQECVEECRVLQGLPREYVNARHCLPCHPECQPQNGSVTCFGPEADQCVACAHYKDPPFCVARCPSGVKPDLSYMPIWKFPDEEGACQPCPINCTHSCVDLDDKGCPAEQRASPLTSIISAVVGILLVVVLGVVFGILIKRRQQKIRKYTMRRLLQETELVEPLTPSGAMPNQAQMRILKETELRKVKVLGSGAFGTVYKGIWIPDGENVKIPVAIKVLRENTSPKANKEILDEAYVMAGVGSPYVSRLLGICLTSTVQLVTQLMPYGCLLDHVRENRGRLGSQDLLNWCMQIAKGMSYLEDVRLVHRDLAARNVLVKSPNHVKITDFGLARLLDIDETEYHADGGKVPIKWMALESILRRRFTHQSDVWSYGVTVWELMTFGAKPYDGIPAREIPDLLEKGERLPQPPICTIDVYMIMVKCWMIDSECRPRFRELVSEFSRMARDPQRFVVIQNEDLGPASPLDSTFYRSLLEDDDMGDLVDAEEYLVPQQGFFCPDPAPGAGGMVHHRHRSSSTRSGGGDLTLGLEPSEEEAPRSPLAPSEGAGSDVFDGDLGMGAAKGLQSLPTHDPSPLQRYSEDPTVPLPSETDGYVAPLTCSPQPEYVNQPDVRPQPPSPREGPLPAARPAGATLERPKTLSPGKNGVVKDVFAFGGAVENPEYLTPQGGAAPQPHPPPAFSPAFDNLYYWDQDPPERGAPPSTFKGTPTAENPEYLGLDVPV

[3] = SK-BR-3 cell growth inhibitors, pilot screen, 24 h, human (AID 572;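 active = viability at or below 10% of carrier control in both of two separate runs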;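 note: compound exposure lasted between 18 and 24 h rather than exactly 24 h; 100% = carrier-treated control wells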); conditions: SK-BR-3 viability, CellTiter-Glo luminescence, at 10 µM, stronger effect = lower value
[4] = HUVEC growth inhibition – cell-based, human, primary screen (AID 575); conditions: HUVEC proliferation, CellTiter-Glo luminescence, 72 h; at 10 µM; stronger effect = lower value;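 note: 100% = median of untreated cell wells with 0.1% DMSO on each plate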
How it was run: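 Test system: primary human umbilical vein endothelial cells. Quantity: 1250 cells/well. Compound: single 10 µM dose, 0.1% DMSO, from 5x medium stock. Timing: 72 h treatment at 37 °C. Detection: ATP-based CellTiter-Glo luminescent read. Benchmarks: vehicle and MePR control wells. Format: 384-well plates coated with collagen.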

[5] = growth inhibitors of H69AR lung tumor, primary screen, human, duplicate replicates (AID 580;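 active = viability at or under a set limit in both replicates, limit being median viability minus 3 SD, cut at about 48% in these data, passing the limit was not always enough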;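 note: 100% = mean luminescence of untreated wells and 0% = no signal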); conditions: H69AR lung tumor cells viability, ATP luminescence, 72 h; at 10 µM; stronger effect = lower value
[6] = reversal of MRP1-mediated doxorubicin resistance, pilot screen, H69AR cells, doxorubicin co-treatment (AID 601;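 active = viability loss from added drug above about 55%, and viability with drug at most 40%, in both replicates, limit read from the data, passing the limit was not always enough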); conditions: CellTiter-Glo, 72 h, at 10 µM; for differential viability (reversal): stronger effect = higher value
[7] = 384-well plate pilot, post-Golgi transport modulator project, inhibition of yeast transport mutant growth (AID 636; in the data active = inhibition above about 31%); conditions: absorbance 615 nm, about 18 h, stronger effect = higher value
[8] = growth suppression of yeast trafficking mutant, preliminary HTS, modulators of trafficking downstream of Golgi apparatus project, 1536-format plate, OD 615 nm (AID 637; in the data active = inhibition above about 30%); conditions: yeast transport mutant growth, absorbance 615 nm, 18 h; stronger effect = higher value
[9] = H69AR cells + 2 uM doxorubicin, measured here: viability with 2 uM doxorubicin, stronger effect = lower value
[10] = H69AR cells, compound alone cytotoxicity

SMILES | viability [1] [%] | Her2 level [2] | viability [3] | viability [4] | viability [5] | differential viability (reversal) ([6]; H69AR cells + 2 uM doxorubicin) | viability [6, 9] [%] | viability [6, 10] [%] | inhibition [7] | inhibition [8]
O=C(OCC(=O)N1CCC(Cc2ccccc2)CC1)c1ccc[nH]c1=O | 80.5 | 102% (inactive) | 80.5% (inactive) | 117% (inactive) | 92.6% (inactive) | 2.25% (inactive) | 90.4 | 92.6 | 0.13% (inactive) | -12.3% (inactive)
Cc1ccc(OCC(O)Cn2c(=N)n(CCN3CCCCC3)c3ccccc32)cc1 (stereo not given) | 79 | 63% (inactive) | 79% (inactive) | 2.43% (active) | 18.6% (active) | -3.16% (inactive) | 21.7 | 18.6 | -4% (inactive) | -0.33% (inactive)
COCCOC(=O)c1[nH]c2c(c1C)C(=O)CC(c1ccc(N(C)C)cc1)C2 (stereo not given) | 111 | 116% (inactive) | 111% (inactive) | 91.1% (inactive) | 83.5% (inactive) | -20.9% (inactive) | 104 | 83.5 | -6.16% (inactive) | -5.87% (inactive)
COc1cccc(-n2nc(C(=O)Nc3ccc4c(c3)OCO4)c3ccccc3c2=O)c1 | 109 | 80.5% (inactive) | 109% (inactive) | 85.1% (inactive) | 92.2% (inactive) | 5.91% (inactive) | 86.3 | 92.2 | -2.16% (inactive) | -1.27% (inactive)
Cn1c(=O)cc(OCC(=O)N2CCN(c3cccc(C(F)(F)F)c3)CC2)c2ccccc21 | 89 | 82% (inactive) | 89% (inactive) | 90.7% (inactive) | 75.3% (inactive) | -10% (inactive) | 85.3 | 75.3 | -6.27% (inactive) | 5.57% (inactive)
CCOc1ccc(N2CC(C(=O)Nc3cccc(C)c3C)CC2=O)cc1 (stereo not given) | 118 | 110% (inactive) | 118% (inactive) | 111% (inactive) | 108% (inactive) | 12.1% (inactive) | 95.9 | 108 | -3.47% (inactive) | -4.43% (inactive)
COc1ccccc1N1CCN(C(=O)c2ccc(S(=O)(=O)N3CCCCCC3)cc2)CC1 | 89.5 | 98.5% (inactive) | 89.5% (inactive) | 89.4% (inactive) | 85.5% (inactive) | -2.48% (inactive) | 88 | 85.5 | -5.73% (inactive) | -3.44% (inactive)
CCOC(=O)N1CCN(C(=O)CSc2ncnc3ccccc23)CC1 | 92 | 96% (inactive) | 92% (inactive) | 87.2% (inactive) | 89.1% (inactive) | 14.9% (inactive) | 74.1 | 89.1 | -1.33% (inactive) | 0.33% (inactive)
COCC(=O)N(Cc1nc2ccccc2c(=O)[nH]1)Cc1cccs1 | 103 | 100% (inactive) | 103% (inactive) | 93.3% (inactive) | 98.8% (inactive) | -2.5% (inactive) | 101 | 98.8 | -3.07% (inactive) | -0.65% (inactive)
COc1cc(CN2CCN(C(=O)CC(C)C)CC2)cc(OC)c1O | 114 | 93.5% (inactive) | 114% (inactive) | 103% (inactive) | 102% (inactive) | 5.74% (inactive) | 96.8 | 102 | -1.04% (inactive) | -4.6% (inactive)
CCOC(=O)c1ccc(NS(=O)(=O)c2cccc3nsnc23)cc1 | 90.5 | 106% (inactive) | 90.5% (inactive) | 113% (inactive) | 95.9% (inactive) | -3.26% (inactive) | 99.1 | 95.9 | 1.2% (inactive) | 2.22% (inactive)
Cc1ccccc1CN1CCN(CC(=O)NCc2ccccc2)C1=O | 113 | 117% (inactive) | 113% (inactive) | 97.9% (inactive) | 89.9% (inactive) | 6.96% (inactive) | 83 | 89.9 | -5.32% (inactive) | 2.79% (inactive)
COc1cccc(N2CCN(C(=O)C3C4C=CC5(CN(Cc6ccccc6Cl)C(=O)C35)O4)CC2)c1 (stereo not given) | 83.5 | 97% (inactive) | 83.5% (inactive) | 78.6% (inactive) | 100% (inactive) | 9.13% (inactive) | 91.3 | 100 | -3.42% (inactive) | -6.17% (inactive)
CCN(CC)CCOc1cccc(C(C)C)c1 | 90.5 | 95.5% (inactive) | 90.5% (inactive) | 92.6% (inactive) | 109% (inactive) | 17.4% (inactive) | 91.8 | 109 | 3.25% (inactive) | -1.64% (inactive)
O=C(NCC1COc2ccccc2O1)C1CCCN(S(=O)(=O)c2cnc[nH]2)C1 (stereo not given) | 88 | 101% (inactive) | 88% (inactive) | 91.9% (inactive) | 109% (inactive) | 18.9% (inactive) | 89.7 | 109 | -2.13% (inactive) | -2.95% (inactive)
Cc1ccc(C(=O)Nc2ccc3c(c2)OCO3)cc1S(=O)(=O)N1CCCC1 | 102 | 89% (inactive) | 102% (inactive) | 67.3% (inactive) | 82.6% (inactive) | -0.715% (inactive) | 83.3 | 82.6 | -4% (inactive) | 2.54% (inactive)

SMILES | viability [1] [%] | Her2 level [2] | viability [3] | viability [4] | viability [5] | differential viability (reversal) ([6]; H69AR cells + 2 uM doxorubicin) | viability [6, 9] [%] | viability [6, 10] [%] | inhibition [7] | inhibition [8]
CCc1cc2c(CN3CCN(CCO)CC3)cc(=O)oc2cc1O | 106 | 97% (inactive) | 106% (inactive) | 90.4% (inactive) | 92.6% (inactive) | 0.895% (inactive) | 91.7 | 92.6 | -2.53% (inactive) | 1.61% (inactive)
Cc1cc(NC(=O)CSc2ccc(Cl)cc2)no1 | 88.5 | 114% (inactive) | 88.5% (inactive) | 91.3% (inactive) | 61% (inactive) | -10.7% (inactive) | 71.7 | 61 | -0.66% (inactive) | 22.3% (inactive)
O=C(O)C1CC=CCC1C(=O)Nc1cc(Cl)ccc1Cl (stereo not given) | 86 | 100% (inactive) | 86% (inactive) | 81.2% (inactive) | 93.5% (inactive) | 8.81% (inactive) | 84.7 | 93.5 | 0% (inactive) | -0.82% (inactive)
O=C(CCn1c(=S)[nH]c2ccccc2c1=O)NCC1CCCO1 (stereo not given) | 118 | 100% (inactive) | 118% (inactive) | 111% (inactive) | 98.2% (inactive) | 6.03% (inactive) | 92.2 | 98.2 | -6.13% (inactive) | 0.66% (inactive)
COc1cc(C(=O)Nc2cccc(-c3nc4cc(C)ccc4o3)c2)cc(OC)c1OC | 95 | 80% (inactive) | 95% (inactive) | 66.8% (inactive) | 55.7% (inactive) | 4.43% (inactive) | 51.3 | 55.7 | -5% (inactive) | 4.76% (inactive)
COc1ccccc1C(=O)n1nc(-c2ccc(Cl)cc2)nc1N | 90 | 74.5% (inactive) | 90% (inactive) | 78.7% (inactive) | 71.2% (inactive) | -13.7% (inactive) | 84.9 | 71.2 | -5.06% (inactive) | -8.5% (inactive)
CC1(C)Cc2c(c(-c3ccccc3)nc(N3CCCC3)c2C(N)=O)CO1 | 106 | 97.5% (inactive) | 106% (inactive) | 92.3% (inactive) | 87% (inactive) | 4.6% (inactive) | 82.4 | 87 | -1.95% (inactive) | 1.15% (inactive)
CC(C)CCNc1cc(=O)n(C)c(=O)n1C | 83.5 | 120% (inactive) | 83.5% (inactive) | 91% (inactive) | 88.2% (inactive) | -0.405% (inactive) | 88.6 | 88.2 | -1.3% (inactive) | 20.3% (inactive)
COc1cc(S(=O)(=O)n2nnc3ccccc32)c(OC)cc1Cl | 96 | 81.5% (inactive) | 96% (inactive) | 77% (inactive) | 84.9% (inactive) | -3.02% (inactive) | 87.9 | 84.9 | -2.8% (inactive) | 41.8% (active)
CC1(C)CC(=O)C=C(Nc2ccc(F)cc2)C1 | 102 | 95% (inactive) | 102% (inactive) | 90.5% (inactive) | 96.5% (inactive) | 6.35% (inactive) | 90.1 | 96.5 | -0.39% (inactive) | -3.64% (inactive)
CCOc1ccc(C(C)=O)cc1COc1ccc(-n2cnnn2)cc1 | 99 | 108% (inactive) | 99% (inactive) | 111% (inactive) | 77.2% (inactive) | -2.58% (inactive) | 79.8 | 77.2 | -4% (inactive) | -8.52% (inactive)
COc1cc(-c2nnc(SCc3c(F)cccc3Cl)o2)cc(OC)c1OC | 70.5 | 103% (inactive) | 70.5% (inactive) | 68.5% (inactive) | 85.2% (inactive) | 3.85% (inactive) | 81.3 | 85.2 | -4.19% (inactive) | -4.1% (inactive)
COc1ccc(-c2nnc3sc(-c4c(OC)cccc4OC)nn23)cc1 | 105 | 93.5% (inactive) | 105% (inactive) | 62.6% (inactive) | 75.9% (inactive) | -7.34% (inactive) | 83.2 | 75.9 | -5.13% (inactive) | -7.58% (inactive)
CCc1nnc(NC(=O)CSc2nnc(-c3ccc(OC)cc3)n2C)s1 | 87 | 94% (inactive) | 87% (inactive) | 89.3% (inactive) | 104% (inactive) | 5.08% (inactive) | 98.6 | 104 | -2.8% (inactive) | 1.8% (inactive)
CN(Cc1ccco1)C(=O)Cn1c(=O)oc2cc(S(=O)(=O)NCc3ccccc3)ccc21 | 92 | 85.5% (inactive) | 92% (inactive) | 96.4% (inactive) | 89.8% (inactive) | -3.67% (inactive) | 93.4 | 89.8 | -2.67% (inactive) | 1.8% (inactive)
